Columns and labels:
[1] = system: Canis familiaris; experiment: Total time in minutes elapsed from the initiation of the change until return to the pretest value of blood pressure in coronary sinus of anesthetized dog at intravenous dosage of 0.10 mg/kg; assay type: functional, Canis lupus familiaris; conditions: dose 0.1 mg/kg
In short: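 Open-chest anesthetized dogs were given the compound intravenously. Duration is the total minutes from the start of the change until return to the pretest value. Blood pressure was recorded as change from control.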

[2] = system: Canis familiaris; experiment: Total time in minutes elapsed from the initiation of the change until return to the pretest value of heart rate in coronary sinus of anesthetized dog at intravenous dosage of 0.01 mg/kg; assay type: functional, Canis lupus familiaris
[3] = system: Canis familiaris; experiment: tested for the percent increase in heart rate (HR) in open chest anesthetized dog at intravenous dosage of 0.10 mg/kg; assay type: functional, Canis lupus familiaris; conditions: dose 0.1 mg/kg
[4] = system: Canis familiaris; experiment: Tested for the percent increase in coronary sinus partial pressure of oxygen (PO2) in open chest anesthetized dog at intravenous dosage of 0.10 mg/kg; assay type: functional, Canis lupus familiaris; conditions: dose 0.1 mg/kg
[5] = Lethal dose in mice after peroral administration; assay type: toxicity, organism-based; conditions: mouse, in vivo, po
In short: (§1)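 Male and female mice, three per dose group, were given the compound by the stated route in increments of 0.5 log doses. The LD50 was estimated as an approximate value.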

[6] = Lethal dose in mice after intraperitoneal administration; assay type: toxicity, organism-based; conditions: mouse, in vivo, ip; in short: as §1
[7] = system: Canis familiaris; experiment: Total time in minutes elapsed from the initiation of the change until return to the pretest value of heart rate in coronary sinus of anesthetized dog at intravenous dosage of 0.10 mg/kg; assay type: functional, Canis lupus familiaris; conditions: dose 0.1 mg/kg
[8] = system: Canis familiaris; experiment: Tested for percent increase in coronary sinus partial pressure of oxygen (PO2) in open chest anesthetized dog at intravenous dosage of 0.01 mg/kg; assay type: functional, Canis lupus familiaris
[9] = system: Canis familiaris; experiment: Total time in minutes elapsed from the initiation of the change until return to the pretest value of oxygen partial pressure in coronary sinus of anesthetized dog at intravenous dosage of 0.10 mg/kg; assay type: functional, Canis lupus familiaris; conditions: dose 0.1 mg/kg
[10] = system: Canis familiaris; experiment: Total time in minutes elapsed from the initiation of the change until return to the pretest value of oxygen partial pressure in coronary sinus of anesthetized dog at intravenous dosage of 0.01 mg/kg; assay type: functional, Canis lupus familiaris
[11] = system: Canis familiaris; experiment: Total time in minutes elapsed from the initiation of the change until return to the pretest value of blood pressure in coronary sinus of anesthetized dog at intravenous dosage of 0.01 mg/kg; assay type: functional, Canis lupus familiaris
[12] = system: Canis familiaris; experiment: Tested for the percent increase in coronary sinus partial pressure of oxygen (PO2) in open chest anesthetized dog at intravenous dosage of 5.00 mg/kg; assay type: functional, Canis lupus familiaris
[13] = system: Canis familiaris; experiment: Total time in minutes elapsed from the initiation of the change until return to the pretest value of oxygen partial pressure in coronary sinus of anesthetized dog at intravenous dosage of 1 mg/kg; assay type: functional, Canis lupus familiaris
In short: (§2)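 Open-chest anesthetized dogs given compound by intravenous injection. Coronary sinus PO2 was monitored, and duration was the total time in minutes from the onset of the change until return to the pretest value.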

[14] = system: Canis familiaris; experiment: Total time in minutes elapsed from the initiation of the change until return to the pretest value of oxygen partial pressure in coronary sinus of anesthetized dog at intravenous dosage of 5 mg/kg; assay type: functional, Canis lupus familiaris; in short: as §2
[15] = system: Canis familiaris; experiment: tested for percent increase in coronary sinus partial pressure of oxygen (PO2) in open chest anesthetized dog at intravenous dosage of 1 mg/kg; assay type: functional, Canis lupus familiaris
[16] = system: Canis familiaris; experiment: Total time in minutes elapsed from the initiation of the change until return to the pretest value of blood pressure in coronary sinus of anesthetized dog at intravenous dosage of 1 mg/kg; assay type: functional, Canis lupus familiaris
[17] = system: Canis familiaris; experiment: Total time in minutes elapsed from the initiation of the change until return to the pretest value of heart rate in coronary sinus of anesthetized dog at intravenous dosage of 1 mg/kg; assay type: functional, Canis lupus familiaris
[18] = system: Canis familiaris; experiment: tested for the percent increase in heart rate (HR) in open chest anesthetized dog at intravenous dosage of 1 mg/kg; assay type: functional, Canis lupus familiaris
[19] = system: Canis familiaris; experiment: Total time in minutes elapsed from the initiation of the change until return to the pretest value of heart rate in coronary sinus of anesthetized dog at intravenous dosage of 5.00 mg/kg; assay type: functional, Canis lupus familiaris
[20] = system: Canis familiaris; experiment: Total time in minutes elapsed from the initiation of the change until return to the pretest value of blood pressure in coronary sinus of anesthetized dog at intravenous dosage of 5 mg/kg; assay type: functional, Canis lupus familiaris
[21] = system: Canis familiaris; experiment: tested for the percent increase in aortic blood pressure (BP) in open chest anesthetized dog at intravenous dosage of 1 mg/kg; assay type: functional, Canis lupus familiaris, Artery
In short: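 Open-chest anesthetized dogs received intravenous doses. Aortic blood pressure was recorded as the change from control.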

[22] = system: Canis familiaris; experiment: Tested for the percent increase in aortic blood pressure (BP) in open chest anesthetized dog at intravenous dosage of 5.00 mg/kg; assay type: functional, Canis lupus familiaris, Artery
In short: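 Open-chest anesthetized dogs, compound given iv at the stated dose. Aortic blood pressure is reported as the change from the control (pre-dose) value. Other set-up follows the group's earlier cardiovascular protocol.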

[23] = system: Canis familiaris; experiment: tested for the percent increase in heart rate (HR) in open chest anesthetized dog at intravenous dosage of 0.05 mg/kg; assay type: functional, Canis lupus familiaris
[24] = system: Canis familiaris; experiment: Total time in minutes elapsed from the initiation of the change until return to the pretest value of blood pressure in coronary sinus of anesthetized dog at intravenous dosage of 0.05 mg/kg; assay type: functional, Canis lupus familiaris
[25] = system: Canis familiaris; experiment: Total time in minutes elapsed from the initiation of the change until return to the pretest value of heart rate in coronary sinus of anesthetized dog at intravenous dosage of 0.05 mg/kg; assay type: functional, Canis lupus familiaris
[26] = system: Canis familiaris; experiment: tested for percent increase in coronary sinus partial pressure of oxygen (PO2) in open chest anesthetized dog at intravenous dosage of 0.05 mg/kg; assay type: functional, Canis lupus familiaris
[27] = system: Canis familiaris; experiment: Total time in minutes elapsed from the initiation of the change until return to the pretest value of oxygen partial pressure in coronary sinus of anesthetized dog at intravenous dosage of 0.05 mg/kg; assay type: functional, Canis lupus familiaris

Work on `NC(=O)[C@H]1OC(n2cnc3c(N)ncnc32)[C@H](O)[C@@H]1O` (stereo partly specified) yielded a Duration [1] of 240 min, a Duration [2] of 25 min and an HR [3] of 72%. For the same molecule, the PO2 [4] was 41%, the LD50 [5] was 50 mg/kg and the LD50 [6] was 5 mg/kg. It also gave a Duration [7] of 240 min, a PO2 [8] of 79% and a Duration [9] of 240 min. It also gave a Duration [10] of 25 min and a Duration [11] of 20 min.

In the case of `Nc1ncnc2c1ncn2C1O[C@H](C(=O)NC23CC4CC(CC(C4)C2)C3)[C@@H](O)[C@H]1O` (stereo partly specified), the PO2 [12] is reported as 209%, the Duration [13] is reported as 30 min and the Duration [14] is reported as 60 min. It also gave a PO2 [15] of 56%, a Duration [16] of 1 min and a Duration [17] of 2 min. For the same molecule, the HR [18] was 55%, the Duration [19] was 60 min and the Duration [20] was 8 min. The BP [21] was 22 mmHg, the LD50 [5] was greater than 300 mg/kg and the LD50 [6] was greater than 300 mg/kg. It also gave a BP [22] of 5 mmHg.

Work on `Nc1ncnc2c1ncn2C1O[C@H](C(=O)NCC2CC2)[C@@H](O)[C@H]1O` (stereo partly specified) yielded an HR [23] of 0%, a Duration [24] of 120 min and a Duration [25] of 0 min. It also gave an LD50 [5] of 200 mg/kg, an LD50 [6] of 20 mg/kg and a PO2 [26] of 47%. The Duration [27] was 120 min.

— ChEMBL document CHEMBL1121608, “Modification of the 5' position of purine nucleosides. 2. Synthesis and some cardiovascular properties of adenosine-5'-(N-substituted)carboxamides” (J Med Chem, 1980)
